Assays:
HepG2 [1] = assay: Antiproliferative activity against human HepG2 cells assessed as reduction in cell growth at 8 uM incubated for 72 hrs by CCK-8 assay relative to control; assay type: functional
A-375 [2] = assay: Antiproliferative activity against human A-375 cells assessed as reduction in cell growth incubated for 72 hrs by CCK-8 assay; assay type: functional, cell-based; conditions: A-375, 72 h
How it was run: (§1)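 IC50 by CCK-8 assay across five solid-tumour lines (HCT116, HepG2, H460, HeLa, A375). Run only for compounds chosen after the single-concentration screen, with CS055 and roscovitine as references.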

NCI-H460 [3] = assay: Antiproliferative activity against human NCI-H460 cells assessed as reduction in cell growth incubated for 72 hrs by CCK-8 assay; assay type: functional, cell-based; conditions: NCI-H460, 72 h; how it was run: as §1
HepG2 [4] = assay: Antiproliferative activity against human HepG2 cells assessed as reduction in cell growth incubated for 72 hrs by CCK-8 assay; assay type: functional, cell-based; conditions: HepG2, 72 h; how it was run: as §1
NCI-H460 [5] = assay: Antiproliferative activity against human H460 cells assessed as reduction in cell growth at 8 uM incubated for 72 hrs by CCK-8 assay relative to control; assay type: functional
HCT-116 [6] = assay: Antiproliferative activity against human HCT-116 cells assessed as reduction in cell growth at 8 uM incubated for 72 hrs by CCK-8 assay relative to control; assay type: functional
HCT-116 [7] = assay: Antiproliferative activity against human HCT-116 cells assessed as reduction in cell growth at 2 uM incubated for 72 hrs by CCK-8 assay relative to control; assay type: functional
HCT-116 [8] = assay: Antiproliferative activity against human HCT-116 cells assessed as reduction in cell growth incubated for 72 hrs by CCK-8 assay; assay type: functional, cell-based; conditions: HCT-116, 72 h; how it was run: as §1
HepG2 [9] = assay: Antiproliferative activity against human HepG2 cells assessed as reduction in cell growth at 2 uM incubated for 72 hrs by CCK-8 assay relative to control; assay type: functional
NCI-H460 [10] = assay: Antiproliferative activity against human H460 cells assessed as reduction in cell growth at 2 uM incubated for 72 hrs by CCK-8 assay relative to control; assay type: functional
Histone deacetylase 1 = Histone deacetylase 1 (Homo sapiens, UniProt Q13547); assay: Inhibition of recombinant human HDAC1 at 10 uM using SIRT1 as substrate incubated for 10 mins followed by substrate addition and measured after 30 mins by fluorescence based assay relative to control; conditions: time 40.0 min
How it was run: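 Enzyme inhibition of HDAC1 measured at a single concentration of 10 µM, tested alongside the cell-growth screen.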

HeLa [11] = assay: Antiproliferative activity against human HeLa cells assessed as reduction in cell growth incubated for 72 hrs by CCK-8 assay; assay type: functional, cell-based; how it was run: as §1
A-375 [12] = assay: Induction of apoptosis in human A-375 cells assessed as early apoptotic cells at 2 uM incubated for 48 hrs by annexin V-FITC and PI staining based flow cytometry (reference value: 1.34 %); assay type: functional
HCT-116 [13] = assay: Induction of apoptosis in human HCT-116 cells assessed as late apoptotic cells at 2 uM incubated for 48 hrs by annexin V-FITC and PI staining based flow cytometry (reference value: 1.88 %); assay type: functional
NCI-H460 [14] = assay: Induction of apoptosis in human NCI-H460 cells assessed as late apoptotic cells at 2 uM incubated for 48 hrs by annexin V-FITC and PI staining based flow cytometry (reference value: 6.11 %); assay type: functional
HCT-116 [15] = assay: Induction of apoptosis in human HCT-116 cells assessed as necrotic cells at 2 uM incubated for 48 hrs by annexin V-FITC and PI staining based flow cytometry (reference value: 0.124 %); assay type: functional
HeLa [16] = assay: Induction of apoptosis in human HeLa cells assessed as necrotic cells at 2 uM incubated for 48 hrs by annexin V-FITC and PI staining based flow cytometry (reference value: 0.124 %); assay type: functional
HeLa [17] = assay: Induction of apoptosis in human HeLa cells assessed as late apoptotic cells at 2 uM incubated for 48 hrs by annexin V-FITC and PI staining based flow cytometry (reference value: 0.870 %); assay type: functional
A-375 [18] = assay: Induction of apoptosis in human A-375 cells assessed as late apoptotic cells at 2 uM incubated for 48 hrs by annexin V-FITC and PI staining based flow cytometry (reference value: 2.24 %); assay type: functional
HeLa [19] = assay: Induction of apoptosis in human HeLa cells assessed as viable cells at 2 uM incubated for 48 hrs by annexin V-FITC and PI staining based flow cytometry (reference value: 98.5 %); assay type: functional; conditions: read-out: Activity
NCI-H460 [20] = assay: Induction of apoptosis in human NCI-H460 cells assessed as viable cells at 2 uM incubated for 48 hrs by annexin V-FITC and PI staining based flow cytometry (reference value: 90.4 %); assay type: functional; conditions: read-out: Activity
HCT-116 [21] = assay: Induction of apoptosis in human HCT-116 cells assessed as early apoptotic cells at 2 uM incubated for 48 hrs by annexin V-FITC and PI staining based flow cytometry (reference value: 4.14 %); assay type: functional
HeLa [22] = assay: Induction of apoptosis in human HeLa cells assessed as early apoptotic cells at 2 uM incubated for 48 hrs by annexin V-FITC and PI staining based flow cytometry (reference value: 0.528 %); assay type: functional
NCI-H460 [23] = assay: Induction of apoptosis in human NCI-H460 cells assessed as necrotic cells at 2 uM incubated for 48 hrs by annexin V-FITC and PI staining based flow cytometry (reference value: 0.632 %); assay type: functional
A-375 [24] = assay: Induction of apoptosis in human A-375 cells assessed as viable cells at 2 uM incubated for 48 hrs by annexin V-FITC and PI staining based flow cytometry (reference value: 96.3 %); assay type: functional; conditions: read-out: Activity
NCI-H460 [25] = assay: Induction of apoptosis in human NCI-H460 cells assessed as early apoptotic cells at 2 uM incubated for 48 hrs by annexin V-FITC and PI staining based flow cytometry (reference value: 2.88 %); assay type: functional
A-375 [26] = assay: Induction of apoptosis in human A-375 cells assessed as necrotic cells at 2 uM incubated for 48 hrs by annexin V-FITC and PI staining based flow cytometry (reference value: 0.139 %); assay type: functional
HCT-116 [27] = assay: Induction of apoptosis in human HCT-116 cells assessed as viable cells at 2 uM incubated for 48 hrs by annexin V-FITC and PI staining based flow cytometry (reference value: 93.9 %); assay type: functional; conditions: read-out: Activity

Histone deacetylase 1, sequence (Q13547 whole entry): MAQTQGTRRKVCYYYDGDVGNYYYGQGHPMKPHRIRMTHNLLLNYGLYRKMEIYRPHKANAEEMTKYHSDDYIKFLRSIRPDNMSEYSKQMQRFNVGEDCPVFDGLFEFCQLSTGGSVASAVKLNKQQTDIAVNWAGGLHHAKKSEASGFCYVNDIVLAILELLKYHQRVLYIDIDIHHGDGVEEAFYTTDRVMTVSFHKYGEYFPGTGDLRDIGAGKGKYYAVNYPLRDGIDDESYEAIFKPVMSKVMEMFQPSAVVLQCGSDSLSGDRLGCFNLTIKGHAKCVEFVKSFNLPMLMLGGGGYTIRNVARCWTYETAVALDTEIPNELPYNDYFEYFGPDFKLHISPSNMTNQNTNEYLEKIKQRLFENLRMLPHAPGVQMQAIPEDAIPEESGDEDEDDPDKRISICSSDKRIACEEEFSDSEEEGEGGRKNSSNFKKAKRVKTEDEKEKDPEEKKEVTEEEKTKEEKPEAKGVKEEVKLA

Row | Compound | inhibition at 8 µM (HepG2 [1]) [%] | IC50 (A-375 [2]) [µM] | IC50 (NCI-H460 [3]) [µM] | IC50 (HepG2 [4]) [µM] | inhibition at 8 µM (NCI-H460 [5]) [%] | inhibition at 8 µM (HCT-116 [6]) [%] | inhibition at 2 µM (HCT-116 [7]) [%] | IC50 (HCT-116 [8]) [µM] | inhibition at 2 µM (HepG2 [9]) [%] | inhibition at 2 µM (NCI-H460 [10]) [%] | inhibition (Histone deacetylase 1) [%] | IC50 (HeLa [11]) [µM] | further results
1 | Nc1ccccc1NC(=O)c1ccc(Cn2cnc3c(Nc4ccccc4)nc(Cl)nc32)cc1 | 74.8 | 2.8 | 5.74 | 4.18 | 77.8 | 83.5 | 71.4 | 1.07 | 49.6 | 42.7 | 84 | 2.92 | –
2 | CC[C@H](CO)Nc1nc(NCc2ccccc2)c2ncn(C(C)C)c2n1 [SELICICLIB] | 22.1 | 11.8 | 11.9 | 8.53 | 15.6 | 29.1 | 23.5 | 6.76 | 12 | 7.73 | – | 11.2 | Activity (A-375 [12]): 7.03%; Activity (HCT-116 [13]): 4.24%; Activity (NCI-H460 [14]): 36%; Activity (HCT-116 [15]): 0.24%; Activity (HeLa [16]): 0.424%; Activity (HeLa [17]): 7.16%; Activity (A-375 [18]): 42.3%; viability at 2 µM (HeLa [19]): 88.4%; viability at 2 µM (NCI-H460 [20]): 47%; Activity (HCT-116 [21]): 83.9%; Activity (HeLa [22]): 4.04%; Activity (NCI-H460 [23]): 3.09%; viability at 2 µM (A-375 [24]): 50.5%; Activity (NCI-H460 [25]): 14%; Activity (A-375 [26]): 0.189%; viability at 2 µM (HCT-116 [27]): 11.6%
3 | Nc1ccccc1NC(=O)c1ccc(Cn2cnc3c(N4CCOCC4)nc(Cl)nc32)cc1 | 71.3 | 2.68 | 6.09 | 2.82 | 47 | 80.7 | 77.7 | 0.45 | 56.9 | 5.05 | 93.2 | 2.03 | –
4 | CCC(C)n1cnc2c(NCc3ccc(C(=O)Nc4ccccc4N)cc3)nc(Cl)nc21 (configuration not stated) | 65 | 2.88 | 4.94 | 2.99 | 67.7 | 75.1 | 74.6 | 0.72 | 45 | 47.3 | 94.7 | 3.03 | –
5 | CC(C)n1cnc2c(NCc3ccc(C(=O)Nc4ccccc4N)cc3)nc(Cl)nc21 | 74.4 | 2.17 | 3.41 | 3.32 | 80.5 | 76 | 73.2 | 0.8 | 63.8 | 54.1 | 89.7 | 2.13 | –
6 | CN1CCN(c2nc(Cl)nc3c2ncn3Cc2ccc(C(=O)Nc3ccccc3N)cc2)CC1 | 75 | 1.6 | 6.16 | 2.01 | 55 | 72.8 | 71.6 | 0.31 | 60.4 | 13.4 | 80.5 | 1.17 | –

From ChEMBL document CHEMBL4765302, “Design, synthesis and biological evaluation of novel histone deacetylase1/2 (HDAC1/2) and cyclin-dependent Kinase2 (CDK2) dual inhibitors against malignant cancer” (Eur J Med Chem, 2020)
